Active and inactive are the calls of the source.
Experiments:
[1] = Cytotoxicity against mouse […] cells after 48 hrs by MTT assay; type: cell-based
Outline: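 J774 macrophages in DMEM (4 mM L-glutamine, 10% heat-inactivated FBS) were seeded at 1 × 10^5 cells/well and grown for 48 h at 37 °C, 5% CO2. They were then exposed to compounds at 25–400 µM for 48 h. MTT (0.1 mg/mL final) was added for 3 h, formazan was dissolved in DMSO/glycine buffer pH 10.5, and absorbance was read at 560 nm to give an IC50.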

HT-29 [2] = assay: Inhibition of TNFalpha-induced NF-kappaB activation expressed in human HT-29 cells coexpressing hrGFP at 100 uM after 24 hrs by propidium iodide staining-based flow cytometric analysis relative to control; type: cell-based
Outline: (§1)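 HT-29 cells stably expressing NF-κB-driven hrGFP given compound (DMSO <0.5%) for 2 h at the maximum non-cytotoxic concentration, then TNF-α at 3 ng/mL final for 18–24 h. Cells trypsinised and stained with propidium iodide; 5000 events gated on FSC/SSC. The %GFP-positive among PI-excluding live cells is normalised to TNF-α/DMSO control, ± SD.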

[3] = Solubility of the compound in soybean lipoxygenase assay buffer at pH 7.4 at >50 uM; type: physicochemical
Glycine max = assay: Inhibition of soybean lipoxygenase using arachidonic acid as substrate at 50 uM
Outline: (§2)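 Soybean 15-lipoxygenase kit assay, arachidonic acid substrate, H2O2 as lipoxygenating agent in 0.1 M Tris-HCl pH 7.4. Single-point screen at 50 µM. IC50 found by varying concentration over 10–100 µM. Quercetin at 4 µM as positive control; duplicate means; Student t-test.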

[4] = Cytotoxicity against human HT-29 cells expressing NF-kappaB-hrGFP assessed as highest non-cytotoxic dose for 100% cell survival after 24 hrs by MTT assay; type: cell-based; conditions: read-out: Activity
Outline: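 HT-29 cells stably carrying pNF-κB-hrGFP, seeded at 0.5 × 10^6/mL in DMEM with 10% FBS, grown 24 h at 37 °C, 5% CO2. Compounds added in DMSO (<0.5% v/v final) at 12.5–400 µM for 24 h. Viability by MTT reduction (2 h), formazan dissolved in DMSO/glycine buffer, read at 560 nm.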

HT-29 [5] = assay: Pro-inflammatory activity in NFkappaB-GFP transfected human HT-29 cells at 25 to 400 uM after 24 hrs by propidium iodide staining-based flow cytometric analysis; type: ADME, cell-based; conditions: ht-29, 24 h
Outline: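 Reporter HT-29-NF-κB-hrGFP cells given compound alone, without TNF-α, for 18–24 h at 37 °C after the same 2 h pre-incubation. GFP-positive live (propidium iodide-excluding) cells counted by flow cytometry; IL-8 in supernatant measured by bead-based flow cytometry.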

HT-29 [6] = assay: Inhibition of NF-kappaB activation expressed in human HT-29 cells assessed as inhibition of TNFalpha-stimulated IL8 release at 20 uM after 24 hrs by flow cytometric analysis relative to control; type: cell-based
Outline: (§3)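 Reporter HT-29-NF-κB-hrGFP cells pretreated 2 h with compound (DMSO <0.5%) at the highest concentration with 100% survival, then stimulated with TNF-α (3 ng/mL final) for 18–24 h at 37 °C. IL-8 in clarified supernatant measured by flow cytometric bead assay (500 events). Expressed as % of TNF-α/DMSO control ± SD; thalidomide as reference.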

HT-29 [7] = assay: Inhibition of TNF-alpha-induced NFkappaB activation expressed in human HT-29 cells coexpressing hrGFP at 20 uM after 24 hrs by propidium iodide staining-based flow cytometric analysis relative to control; type: cell-based; outline: as §1
[8] = Induction of NO release in 0.1 M Tris-HCl and 0.1 mM DTPA at pH 7.4 measured for 20 mins in presence of cysteine; type: physicochemical; conditions: buffer, pH 7.4, 20 min
Outline: (§4)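 Electrochemical NO detection with an ISO-NOP sensor. Compounds in DMSO added to 0.1 M Tris-HCl, 0.1 mM DTPA at pH 7.4 or 8.3. Cysteine (300 or 100 µM) added and NO recorded for 20 min at 25 or 37 °C; compound:Cys ratio 1:1 at 25 °C, with 3:1 and 37 °C runs also made.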

Rattus norvegicus [9] = assay: Antiinflammatory activity in albino rat assessed as inhibition of carrageenan-induced paw edema at 100 umol/kg, po administered 1 hr before carrageenan challenge measured after 3 hrs by plethysmometric analysis relative to control; type: functional
Outline: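 Albino rats of both sexes (150–200 g) were dosed orally as a suspension in 1% Tween 80 in saline, with vehicle controls. After 1 h, 0.1 mL 1% carrageenan or saline was injected subplantar. Paw volume was read by glass plethysmometer at 3 h. Edema = carrageenan-paw minus saline-paw volume; % inhibition vs vehicle; Student t-test.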

[10] = target: T1, Prostaglandin G/H synthase 1 (Ovis aries) (UniProt P05979); conditions: 0.1 uM
T1 sequence (whole entry): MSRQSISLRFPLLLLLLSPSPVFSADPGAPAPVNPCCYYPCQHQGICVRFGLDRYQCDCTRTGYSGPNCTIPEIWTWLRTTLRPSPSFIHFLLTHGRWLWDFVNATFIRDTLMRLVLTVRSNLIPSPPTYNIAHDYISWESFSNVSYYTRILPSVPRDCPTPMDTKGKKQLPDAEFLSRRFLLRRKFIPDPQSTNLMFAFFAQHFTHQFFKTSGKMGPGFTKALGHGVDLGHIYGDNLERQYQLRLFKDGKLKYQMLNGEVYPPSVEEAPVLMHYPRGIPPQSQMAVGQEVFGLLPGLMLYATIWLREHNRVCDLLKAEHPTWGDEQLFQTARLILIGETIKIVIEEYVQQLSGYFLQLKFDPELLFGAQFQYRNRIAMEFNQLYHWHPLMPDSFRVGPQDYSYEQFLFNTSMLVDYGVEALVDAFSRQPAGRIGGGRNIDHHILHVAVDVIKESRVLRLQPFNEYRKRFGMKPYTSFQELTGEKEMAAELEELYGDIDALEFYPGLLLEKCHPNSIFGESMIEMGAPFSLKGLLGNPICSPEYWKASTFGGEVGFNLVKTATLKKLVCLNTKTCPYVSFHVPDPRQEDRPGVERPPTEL

Mus musculus [11] = assay: Analgesic activity in albino mouse assessed as inhibition of acetic acid-induced abdominal constriction at 100 umol/kg, po administered 1 hr before acetic acid challenge measured after 60 mins relative to control; type: functional; conditions: Abdomen
Outline: (§5)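 Albino mice of both sexes (18–23 g) were dosed orally as a suspension in 5% arabic gum in saline, with vehicle controls. After 1 h they received 0.6% acetic acid ip (0.1 mL/10 g). Constrictions were counted for 20 min starting 10 min after injection. Data are % inhibition vs vehicle, mean ± SEM, Student t-test.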

Salmonella typhimurium [12] = assay: Induction of mutagenesis in Salmonella Typhimurium TA98 assessed as number of revertants at 3.1 to 250 ug/plate in absence of mouse liver S9 fraction; type: toxicity, organism-based; conditions: salmonella enterica subsp. enterica serovar typhimurium
Outline: (§6)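 S. typhimurium TA98, plate incorporation on minimal glucose (Vogel-Bonner) agar. Compounds were in DMSO, dosed in triplicate with a top non-toxic dose of 250 or 350 µg/plate. Runs were without S9 (positive control 4-nitro-o-phenylenediamine, 20 µg/plate) or with 500 µL Aroclor-induced mouse liver S9 (positive control 2-aminofluorene, 10 µg/plate), plus a DMSO control. Revertants were counted manually; mutagenic means ≥2-fold spontaneous revertants at two consecutive doses.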

HT-29 [13] = assay: Inhibition of TNFalpha-induced NF-kappaB activation expressed in human HT-29 cells coexpressing hrGFP at 400 uM after 24 hrs by propidium iodide staining-based flow cytometric analysis relative to control; type: cell-based; outline: as §1
[14] = Induction of NO release in 0.1 M Tris-HCl and 0.1 mM DTPA at pH 8.3 measured for 20 mins in presence of cysteine; type: physicochemical; conditions: buffer, pH 8.3, 20 min; outline: as §4
Salmonella typhimurium [15] = assay: Induction of mutagenesis in Salmonella Typhimurium TA98 assessed as number of revertants at 3.1 to 250 ug/plate in presence of mouse liver S9 fraction; type: toxicity, organism-based; conditions: salmonella enterica subsp. enterica serovar typhimurium; outline: as §6
[16] = Inhibition of soybean lipoxygenase using arachidonic acid as substrate; set-up: species or system Glycine max; outline: as §2
HT-29 [17] = assay: Inhibition of NF-kappaB activation expressed in human HT-29 cells assessed as inhibition of TNFalpha-stimulated IL8 release at 400 uM after 24 hrs by flow cytometric analysis relative to control; type: cell-based; outline: as §3
Mus musculus [18] = assay: Analgesic activity in albino mouse assessed as inhibition of acetic acid-induced abdominal constriction at 100 umol/kg, po administered 1 hr before acetic acid challenge measured after 30 mins relative to control; type: functional; conditions: Abdomen; outline: as §5
HT-29 [19] = assay: Inhibition of NF-kappaB activation expressed in human HT-29 cells assessed as inhibition of TNFalpha-stimulated IL8 release at 50 uM after 24 hrs by flow cytometric analysis relative to control; type: cell-based; outline: as §3
Rattus norvegicus [20] = assay: Antihyperalgesic activity against carrageenan-induced thermal hyperalgesia in Wistar rat assessed as latency of withdrawal response at 100 umol/kg, po administered 1 hr before carrageenan challenge measured after 30 to 240 mins by hot plate test; type: functional, organism-based
Outline: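 Wistar rats of both sexes (150–200 g) dosed orally at 100 µmol/kg as suspension in 5% arabic gum in saline, vehicle controls. After 1 h, 1% carrageenan (1 mg/paw) or saline injected subplantar. Left hind paw withdrawal latency on hot plate at 51 ± 0.1 °C read at 0–240 min, 20 s cut-off. Δ latency = time-0 latency minus later latency; mean ± SEM, n = 8–10; Student t-test.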

HT-29 [21] = assay: Inhibition of TNF-alpha-induced NFkappaB activation expressed in human HT-29 cells coexpressing hrGFP at 50 uM after 24 hrs by propidium iodide staining-based flow cytometric analysis relative to control; type: cell-based; outline: as §1
HT-29 [22] = assay: Inhibition of TNFalpha-induced NF-kappaB activation expressed in human HT-29 cells coexpressing hrGFP at 200 uM after 24 hrs by propidium iodide staining-based flow cytometric analysis relative to control; type: cell-based; outline: as §1

Row | Structure (SMILES) | IC50 [1] [µM] | inhibition (Glycine max) [%] | MNTC at 24 h [4] [µM] | Activity (HT-29 [5]) | Activity [8] [nM/min] | inhibition in vivo at 100 µmol/kg (Rattus norvegicus [9]) [%] | inhibition in vivo at 100 µmol/kg (Mus musculus [11]) [%] | Activity [14] [nM/min] | also measured
1 | Cc1c(C(=O)N/N=C/c2ccccc2O)no[n+]1[O-] | 246 | 37 | 100 | Non-toxic |  |  |  |  | NF-kappaB activity (% of TNF-alpha control) (HT-29 [2]): 55%; solubility [3]: Insoluble
2 | O=S(=O)(c1ccccc1)c1no[n+]([O-])c1S(=O)(=O)c1ccccc1 |  |  | 20 | Non-toxic | 3700 |  |  |  | inhibition (HT-29 [6]): 6%; inhibition (HT-29 [7]): 6%
3 | COc1ccc2c(c1)c(CC(=O)O)c(C)n2C(=O)c1ccc(Cl)cc1 [INDOMETHACIN] |  |  |  |  |  | 61 | 44 |  | inhibition [10]: 49.7%
4 | Cc1c(C(=O)N/N=C/c2ccc(C(=O)O)cc2)no[n+]1[O-] | > 400 | 74 | 400 | Non-toxic | 1.04 | 16 | 0 | 0.19 | Activity (Salmonella typhimurium [12]): Non-toxic; NF-kappaB activity (GFP-positive cells), % of TNF-alpha control (HT-29 [13]): 125%; Activity (Salmonella typhimurium [15]): Non-toxic; IC50 [16]: 35 µM; inhibition (HT-29 [17]): 53%
5 | O=C(N/N=C/c1ccc2no[n+]([O-])c2c1)c1cccnc1 | 31 | 0 | 50 | Non-toxic | 0 | 0 |  | 0.64 | inhibition in vivo at 100 µmol/kg (Mus musculus [18]): 35%; inhibition (HT-29 [19]): 29%; Activity (Rattus norvegicus [20]): inactive; NF-kappaB activation (% of TNF-alpha control) (HT-29 [21]): 66%
6 | Cc1[nH]cnc1C(=O)N/N=C/c1c(-c2ccccc2)no[n+]1[O-] | > 400 |  | 200 | Non-toxic |  |  |  |  | inhibition (HT-29 [22]): 103%
